Source: ChEMBL document CHEMBL3763095, “Naphtho[1',2':4,5]imidazo[1,2-a]pyridine-5,6-diones: Synthesis, enzymatic reduction and cytotoxic activity” (Bioorg Med Chem Lett, 2016)

Key:
Parameters in all cases: species or system Homo sapiens
[1] = substrate: O=C1C(=O)c2c(nc3ccc([N+](=O)[O-])cn23)-c2ccccc21; assay: (§1) Activity of NADPH:cytochrome P-450R (unknown origin) assessed as NADPH oxidation by spectrophotometric analysis
Summary of the method: (§2)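 Initial rates of enzymatic reduction measured at varied compound concentrations with NADPH fixed at 150 µM. Reactivity expressed as apparent second-order k_cat/K_m, taken as the efficiency of reduction by the reduced free enzyme (ping-pong scheme).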

[2] = substrate: O=C1C(=O)c2c(nc3ccc(F)cn23)-c2ccccc21; assay: as §1; summary of the method: as §2
[3] = substrate: O=C1C(=O)c2c(nc3ccc(C(F)(F)F)cn23)-c2ccccc21; assay: as §1; summary of the method: as §2
[4] = substrate: Cc1cccn2c3c(nc12)-c1ccccc1C(=O)C3=O; assay: as §1; summary of the method: as §2
[5] = substrate: O=C1C(=O)c2c(nc3ccccn23)-c2ccc([N+](=O)[O-])cc21; assay: as §1; summary of the method: as §2
[6] = substrate: Cc1ccc2nc3c(n2c1)C(=O)C(=O)c1ccccc1-3; assay: as §1; summary of the method: as §2
[7] = substrate: O=C1C(=O)c2c(nc3ccc4ccccc4n23)-c2ccccc21; assay: as §1; summary of the method: as §2
[8] = substrate: O=C1C(=O)c2c(nc3ncccn23)-c2ccccc21; assay: as §1; summary of the method: as §2
[9] = substrate: Cc1ccn2c3c(nc2c1)-c1ccccc1C(=O)C3=O; assay: as §1; summary of the method: as §2
[10] = substrate: O=C1C(=O)c2c(nc3ccc(Br)cn23)-c2ccccc21; assay: as §1; summary of the method: as §2
[11] = substrate: O=C1C(=O)c2c(nc3ccccn23)-c2ccccc21; assay: as §1; summary of the method: as §2
[12] = substrate: COc1ccc2nc3c(n2c1)C(=O)C(=O)c1ccccc1-3; assay: as §1; summary of the method: as §2
[13] = substrate: O=C1C(=O)c2c(nc3ccc(Cl)cn23)-c2ccccc21; assay: as §1; summary of the method: as §2

B1: NADPH--cytochrome P450 reductase (Homo sapiens) (protein)
chain: MGDSHVDTSSTVSEAVAEEVSLFSMTDMILFSLIVGLLTYWFLFRKKKEEVPEFTKIQTLTSSVRESSFVEKMKKTGRNIIVFYGSQTGTAEEFANRLSKDAHRYGMRGMSADPEEYDLADLSSLPEIDNALVVFCMATYGEGDPTDNAQDFYDWLQETDVDLSGVKFAVFGLGNKTYEHFNAMGKYVDKRLEQLGAQRIFELGLGDDDGNLEEDFITWREQFWPAVCEHFGVEATGEESSIRQYELVVHTDIDAAKVYMGEMGRLKSYENQKPPFDAKNPFLAAVTTNRKLNQGTERHLMHLELDISDSKIRYESGDHVAVYPANDSALVNQLGKILGADLDVVMSLNNLDEESNKKHPFPCPTSYRTALTYYLDITNPPRTNVLYELAQYASEPSEQELLRKMASSSGEGKELYLSWVVEARRHILAILQDCPSLRPPIDHLCELLPRLQARYYSIASSSKVHPNSVHICAVVVEYETKAGRINKGVATNWLRAKEPAGENGGRALVPMFVRKSQFRLPFKATTPVIMVGPGTGVAPFIGFIQERAWLRQQGKEVGETLLYYGCRRSDEDYLYREELAQFHRDGALTQLNVAFSREQSHKVYVQHLLKQDREHLWKLIEGGAHIYVCGDARNMARDVQNTFYDIVAELGAMEHAQAVDYIKKLMTKGRYSLDVWS
- kcat/Km [1]: 5.9e+07 M⁻¹ s⁻¹
- kcat/Km [2]: 2.4e+07 M⁻¹ s⁻¹
- kcat/Km [3]: 3.5e+07 M⁻¹ s⁻¹
- kcat/Km [4]: 1.3e+07 M⁻¹ s⁻¹
- kcat/Km [5]: 7.2e+07 M⁻¹ s⁻¹
- kcat/Km [6]: 8.9e+06 M⁻¹ s⁻¹
- kcat/Km [7]: 5.6e+06 M⁻¹ s⁻¹
- kcat/Km [8]: 3.4e+07 M⁻¹ s⁻¹
- kcat/Km [9]: 1.4e+07 M⁻¹ s⁻¹
- kcat/Km [10]: 3.7e+07 M⁻¹ s⁻¹
- kcat/Km [11]: 3.1e+07 M⁻¹ s⁻¹
- kcat/Km [12]: 2.9e+07 M⁻¹ s⁻¹
- kcat/Km [13]: 5.4e+07 M⁻¹ s⁻¹
